In ChEMBL document CHEMBL2150901, “Synthesis and biological activity of tricyclic cycloalkylimidazo-, pyrimido- and diazepinopurinediones” (Eur J Med Chem, 2011):
Calls of active or inactive are those of the source. No cut-off for these calls is given here.

Tests used:
Rattus norvegicus [1] = assay: Anticonvulsant activity in Sprague-Dawley albino rat assessed as protection against subcutaneous pentylenetetrazole-induced seizures at 50 mg/kg, po after 2 hrs; assay type: functional, organism-based; design: dose 50 mg/kg
How it was run: (§1)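 Male Sprague-Dawley albino rats (100–150 g), groups of 4. Oral suspension in 0.5% methylcellulose/water. Protection assessed by maximal electroshock or subcutaneous pentylenetetrazole; motor impairment by rotorod. Time points 0.25–4 h. Value is protected (or toxic)/tested animals.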

Rattus norvegicus [2] = assay: Anticonvulsant activity in Sprague-Dawley albino rat assessed as protection against maximal electroshock-induced seizures at 30 mg/kg, po after 2 hrs; assay type: functional, organism-based; design: dose 30 mg/kg; how it was run: as §1
Rattus norvegicus [3] = assay: Anticonvulsant activity in Sprague-Dawley albino rat assessed as protection against maximal electroshock-induced seizures at 30 mg/kg, po after 4 hrs; assay type: functional, organism-based; design: dose 30 mg/kg; how it was run: as §1
Adenosine receptor A2b = biological target: T1, Adenosine receptor A2b (Homo sapiens, UniProt P29275); assay: Displacement of [3H]ZM241385 from human adenosine A2B receptor expressed in CHO cells; assay type: cell-based
T1 sequence (P29275 whole entry): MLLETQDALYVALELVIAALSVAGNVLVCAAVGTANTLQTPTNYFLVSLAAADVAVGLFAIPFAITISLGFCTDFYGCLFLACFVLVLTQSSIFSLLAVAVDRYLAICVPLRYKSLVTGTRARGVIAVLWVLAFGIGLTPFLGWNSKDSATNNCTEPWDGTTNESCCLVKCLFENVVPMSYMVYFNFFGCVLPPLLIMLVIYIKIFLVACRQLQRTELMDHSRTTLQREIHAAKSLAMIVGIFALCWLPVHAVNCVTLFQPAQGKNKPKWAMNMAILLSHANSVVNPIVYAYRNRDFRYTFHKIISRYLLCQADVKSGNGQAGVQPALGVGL

Rattus norvegicus [4] = assay: Neurotoxicity in Sprague-Dawley albino rat assessed as minimal motor impairment at 30 mg/kg, po after 0.25 hrs by rotorod test; assay type: toxicity, organism-based; design: dose 30 mg/kg, route oral; conditions: in vivo; how it was run: as §1
Rattus norvegicus [5] = assay: Anticonvulsant activity in Sprague-Dawley albino rat assessed as protection against subcutaneous pentylenetetrazole-induced seizures at 50 mg/kg, po after 0.25 hrs; assay type: functional, organism-based; design: dose 50 mg/kg; how it was run: as §1
Adenosine receptor A3 = biological target: T2, Adenosine receptor A3 (Homo sapiens, UniProt P0DMS8); assay: Displacement of [3H]PSB-11 from human recombinant adenosine A3 receptor expressed in CHO cells; assay type: cell-based
T2 sequence (P0DMS8 whole entry): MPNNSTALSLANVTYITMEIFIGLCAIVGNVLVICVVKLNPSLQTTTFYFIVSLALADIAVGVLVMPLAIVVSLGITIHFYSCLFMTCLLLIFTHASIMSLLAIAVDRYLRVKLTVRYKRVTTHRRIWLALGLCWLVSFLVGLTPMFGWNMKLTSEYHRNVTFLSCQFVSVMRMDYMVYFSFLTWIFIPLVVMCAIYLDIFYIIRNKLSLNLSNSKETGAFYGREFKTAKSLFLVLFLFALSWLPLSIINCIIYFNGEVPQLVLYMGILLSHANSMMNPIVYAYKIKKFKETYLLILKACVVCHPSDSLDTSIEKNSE

Mus musculus [6] = assay: Neurotoxicity in F1 albino mouse assessed as minimal motor impairment at 300 mg/kg, ip after 0.5 hrs by rotorod test; assay type: toxicity, organism-based; design: dose 300 mg/kg, route intraperitoneal; conditions: in vivo
How it was run: (§2)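 Male albino F-1 mice (18–25 g), groups of 1–5 (rotorod 2–8). Compound given ip as a suspension in 0.5% methylcellulose at 30, 100 and 300 mg/kg. Seizures by maximal electroshock or subcutaneous pentylenetetrazole; neurotoxicity by rotorod. Read at 0.5 and 4 h, with some at 0.25, 1 and 2 h. Value is the minimum active dose, with protected (or toxic)/tested animals.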

Mus musculus [7] = assay: Neurotoxicity in F1 albino mouse assessed as minimal motor impairment at 300 mg/kg, ip after 1 hr by rotorod test; assay type: toxicity, organism-based; design: dose 300 mg/kg, route intraperitoneal; conditions: in vivo; how it was run: as §2
Rattus norvegicus [8] = assay: Neurotoxicity in Sprague-Dawley albino rat assessed as minimal motor impairment at 30 mg/kg, po after 1 hr by rotorod test; assay type: toxicity, organism-based; design: dose 30 mg/kg, route oral; conditions: in vivo; how it was run: as §1
Mus musculus [9] = assay: Neurotoxicity in F1 albino mouse assessed as minimal motor impairment at 300 mg/kg, ip after 0.25 hrs by rotorod test; assay type: toxicity, organism-based; design: dose 300 mg/kg, route intraperitoneal; conditions: in vivo; how it was run: as §2
Adenosine receptor A2a = Adenosine receptor A2a (Homo sapiens, UniProt P29274); assay: Displacement of [3H]MSX-2 from human recombinant adenosine A2A receptor expressed in CHO cells; assay type: cell-based
Rattus norvegicus [10] = assay: Neurotoxicity in Sprague-Dawley albino rat assessed as minimal motor impairment at 30 mg/kg, po after 4 hrs by rotorod test; assay type: toxicity, organism-based; design: dose 30 mg/kg, route oral; conditions: in vivo
How it was run: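 Male Sprague-Dawley albino rats (100–150 g), groups of 4, dosed orally with a suspension in 0.5% methylcellulose/water. Neurotoxicity was scored as minimal motor impairment on the rotorod at 0.25, 0.5, 1 and 4 h. Results are reported as animals showing toxicity per animals tested.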

Mus musculus [11] = assay: Anticonvulsant activity in F1 albino mouse assessed as protection against subcutaneous pentylenetetrazole-induced seizures at 300 mg/kg, ip after 0.25 hrs; assay type: functional, organism-based; design: dose 300 mg/kg; how it was run: as §2

Adenosine receptor A2a, sequence (P29274 whole entry): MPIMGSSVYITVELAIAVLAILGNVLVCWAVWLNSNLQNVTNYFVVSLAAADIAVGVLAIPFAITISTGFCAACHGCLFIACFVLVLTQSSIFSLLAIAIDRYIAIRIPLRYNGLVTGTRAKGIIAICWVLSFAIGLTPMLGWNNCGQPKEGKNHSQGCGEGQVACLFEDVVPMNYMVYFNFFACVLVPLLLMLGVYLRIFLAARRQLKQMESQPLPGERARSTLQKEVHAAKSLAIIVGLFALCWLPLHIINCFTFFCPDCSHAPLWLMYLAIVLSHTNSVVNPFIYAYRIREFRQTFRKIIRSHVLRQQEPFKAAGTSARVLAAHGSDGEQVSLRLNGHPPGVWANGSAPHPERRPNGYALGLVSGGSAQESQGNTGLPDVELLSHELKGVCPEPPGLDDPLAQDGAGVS

- Ki (Adenosine receptor A2b): 12.5 µM
- Ki (Adenosine receptor A3): > 10 µM
- Ki (Adenosine receptor A2a): 417 nM
Compound: Cn1c(=O)c2c(nc3n2CCCN3CC2CC2)n(C)c1=O
- Activity (Rattus norvegicus [1]): inactive
- Activity (Rattus norvegicus [2]): inactive
- Activity (Rattus norvegicus [3]): inactive
- Activity (Rattus norvegicus [4]): Non-toxic
- Activity (Rattus norvegicus [5]): inactive
- Activity (Mus musculus [6]): Toxic
- Activity (Mus musculus [7]): Non-toxic
- Activity (Rattus norvegicus [8]): Non-toxic
- Activity (Mus musculus [9]): Non-toxic
- Activity (Rattus norvegicus [10]): Non-toxic
- Activity (Mus musculus [11]): inactive
